Screening results (PubChem BioAssay)
GSTO1 inh = inhibitors of recombinant GSTO1, primary screen, counter-screen for RBBP9 inhibitor project, biochemical, fluorescence polarization; Glutathione S-transferase omega-1 (Homo sapiens), P78417; activity-based probe fluorescence polarization; inhibition, % at 5.96 µM; 300,000 tested, 1.1% active; AID 1974, 2009;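 active means inhibition above the campaign mean inhibition plus 3 SD, cut at about 35% in these data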;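 further: 0% = GSTO1-1 with DMSO and 100% = wells lacking GSTO1-1 enzyme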
RBBP9 inh = human RBBP9 inhibitors, primary screen, biochemical, fluorescence polarization, FP-Rh probe, HTS | inhibition, % at 7.94 µM | recombinant RBBP9 | AID 1515, 2009 | Serine hydrolase RBBP9 (Homo sapiens), O75884 | 220,000 tested, 0.2% active;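 active means inhibition above the campaign mean of all tested compounds plus 3 SD, cut at about 14% in these data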;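 further: plate controls were DMSO wells with RBBP9 for no effect and wells lacking RBBP9 protein for full effect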
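Measured by: FP readout at 525/598 nm; material: recombinant human RBBP9; also added: Serine-hydrolase probe FP-Rh, 375 nM pre-mixing; medium: Tris buffer pH 8.0, NaCl, Pluronic; replication: one well per compound; doses: one concentration, 7.94 µM nominal, 0.794% DMSO; timing: preincubation 30 min plus labeling 45 min at 25 °C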
SIAE inh = human SIAE inhibitors, primary screen, biochemical, fluorescence polarization, FP-Rh probe, 1536-well HTS; 370,000 tested, 0.69% active; SIAE FP-Rh probe binding; Sialate O-acetylesterase (Homo sapiens), Q9HAT2; inhibition, % at 9.66 µM;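 active means inhibition above a cutoff: mean of compounds within the control limits plus 3 SD of those, cut at about 17% in these data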;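 further: 0% = plate median of compound wells and 100% = probe without SIAE protein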
PAD4 inh = human PAD4 inhibitors, primary screen, biochemical, fluorescence polarization, 1536-well format. Protein-arginine deiminase type-4 (Homo sapiens), Q9UM07. recombinant PAD4, RCA probe fluorescence polarization. inhibition, % at 6.36 µM. 330,000 tested, 0.41% active. AID 485272, 2010;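 active means percent inhibition above a cutoff equal to the mean of all tested compounds plus 3 SD, cut at about 15% in these data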;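 further: 0% = PAD4 with RCA probe and DMSO and 100% = probe without PAD4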
Target sequence (Q9UM07 whole entry, looked up): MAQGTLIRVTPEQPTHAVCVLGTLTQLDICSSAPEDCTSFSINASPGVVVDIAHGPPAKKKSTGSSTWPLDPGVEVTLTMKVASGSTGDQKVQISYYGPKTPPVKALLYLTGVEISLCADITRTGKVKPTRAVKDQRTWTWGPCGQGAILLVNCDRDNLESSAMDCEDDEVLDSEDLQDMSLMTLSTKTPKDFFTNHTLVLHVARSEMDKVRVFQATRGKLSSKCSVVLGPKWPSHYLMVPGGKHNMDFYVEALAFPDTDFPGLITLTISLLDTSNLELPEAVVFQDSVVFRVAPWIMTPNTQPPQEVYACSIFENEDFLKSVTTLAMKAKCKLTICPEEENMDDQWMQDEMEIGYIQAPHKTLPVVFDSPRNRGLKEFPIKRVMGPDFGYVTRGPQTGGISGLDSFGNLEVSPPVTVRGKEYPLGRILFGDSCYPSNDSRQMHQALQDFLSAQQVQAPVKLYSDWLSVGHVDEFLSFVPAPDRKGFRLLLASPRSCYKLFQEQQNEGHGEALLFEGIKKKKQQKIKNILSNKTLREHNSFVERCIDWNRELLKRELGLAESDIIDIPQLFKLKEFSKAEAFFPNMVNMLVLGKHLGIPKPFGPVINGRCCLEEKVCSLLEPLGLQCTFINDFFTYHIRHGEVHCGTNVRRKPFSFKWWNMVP
PRMT1 inh = PRMT1 methyltransferase inhibitors, primary screen, biochemical, fluorescence polarization; Protein arginine N-methyltransferase 1 (Homo sapiens), Q99873; recombinant PRMT1, activity-based probe fluorescence polarization; inhibition, % at 2.79 µM; 370,000 tested, 1.3% active; AID 652257, 2013;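 active means inhibition above about 21% made by adding two undisclosed values, limit read from the data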
PRMT1 confirm = PRMT1 methyltransferase inhibitors, confirmation, biochemical, fluorescence polarization, triplicate; shares compounds with PRMT1 inh; recombinant His-PRMT1, activity-based probe fluorescence polarization; inhibition, % at 2.79 µM; 3,300 tested, 42% active;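 active means mean inhibition across replicates above the hit cutoff derived for the earlier primary screen, cut at about 22% in these data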
* hit, by the source's call; . = not tested or not shown; ! = not confirmed by another sample. Compounds with a hit are over-represented: about 2.7% of the library has one in this group of screens.

SMILES | GSTO1 inh | RBBP9 inh | SIAE inh | PAD4 inh | PRMT1 inh | PRMT1 confirm
Cc1onc(-c2ccccc2Cl)c1C(=O)Nc1nnc(Cc2ccc(Cl)cc2)s1 | -9 | -9 | -9 | 3 | -4 | .
O=C1C=CC(=O)c2c(O)c(N3CCN(CCO)CC3)c(Cl)c(O)c21 | . | . | 10 | . | 52* | 85*
CC(=O)c1ccc(NC(=O)C(C)OC(=O)/C=C/c2ccco2)cc1 (stereo not drawn) | . | . | -2 | 0 | 31* | 1
CC(=O)N1CCN(c2ccc(NCc3cccc4ccccc34)cc2)CC1 | 14 | . | 10 | 5 | -2 | .
Cc1ccc(-c2cc(C(=O)Nc3cccc(S(=O)(=O)N(C)C)c3)c3ccccc3n2)o1 | -1 | . | -26 | -6 | 50* | 56*
CC(C)(C)c1nnc(NS(=O)(=O)c2cc(Cl)ccc2Cl)s1 | -2 | . | -2 | -2 | -1 | .
Cc1ccc2[nH]c(=O)c(CN(CCCN(C)C)C(=S)NCCc3ccccc3)cc2c1 | 4 | 11 | 3 | -1 | -4 | .
Cc1cccc2nc(CSCc3ccco3)cn12 | 0 | 0 | 15 | -4 | 27* | 15
Cc1cc(C(=O)Nc2ccccc2C)c2ccccc2n1 | 2 | . | -4 | -4 | -1 | .
CCOC(=O)C1CCN(C(=O)c2ccc(C)o2)CC1 | . | . | 3 | -5 | -1 | .
CC(Sc1nncn1C)C(=O)Nc1ccc(S(N)(=O)=O)cc1 (stereo not drawn) | 10 | -10 | -3 | -2 | 1 | .
O=C(c1ccco1)N1CCN(C(=O)c2nn3cccnc3c2Cl)CC1 | -3 | 2 | 0 | 1 | 0 | .
COc1ccc(N=Cc2ccccc2O)cc1 | . | . | 4 | . | -3 | .
Cc1nnc(NC(=O)CSc2nnc3scc(-c4ccc(C)c(C)c4)n23)s1 | 1 | -5 | 4 | -3 | 3 | .
CCN(CC)S(=O)(=O)c1cccc(-c2n[nH]c(=S)n2/N=C/c2ccc(OC(F)F)cc2)c1 | 0 | -7 | 9 | 2 | 51* | 34*
COC(=O)c1ccc(-n2c(C)ccc2-c2ccccc2)cc1 | -9 | -2 | 1 | -3 | 26* | 8
CCc1ccc2[nH]c(=O)c(CN(CCN(C)C)C(=S)NCc3ccco3)cc2c1 | 2 | 2 | 3 | -2 | 33* | 2
C=CCn1c(SCC(=O)N2CCc3ccccc3C2)nc2ccccc2c1=O | 3 | -2 | 1 | -1 | 1 | .
CC1CC1C(=O)Nc1nc(-c2cccs2)c(-c2cccs2)s1 (stereo not drawn) | 4 | -4 | -7 | 3 | 27* | 9
CCCOc1ccc(N2C(=O)CC(N(O)c3ccccc3)C2=O)cc1 (stereo not drawn) | 18 | -2 | 8 | -2 | 1 | .
O=C(NCc1ccc2c(c1)OCO2)c1cc(-c2ccccc2)c(N2CCOCC2)s1 | 7 | . | . | -4 | . | .
Cn1ncc2c1NC(c1ccc(F)cc1)SCC2=O (stereo not drawn) | . | . | 1 | . | 34* | 55*
CCC(CO)n1c(SCc2cc(=O)oc3cc(C)ccc23)nc2ccccc2c1=O (stereo not drawn) | 2 | -8 | -4 | 7 | 77* | 67*
Cc1cc(C)cc(N2C(=O)CN(Cc3ccccc3)C2=S)c1 | 4 | . | -14 | -4 | -2 | .
CC(C)=C1C(=O)NN(c2cccc(Cl)c2)C1=O | 17 | -1 | 6 | -3 | 10 | .
SMILES | GSTO1 inh | RBBP9 inh | SIAE inh | PAD4 inh | PRMT1 inh | PRMT1 confirm
Cc1ccc(NS(=O)(=O)c2cc(N)ccc2Cl)c(C)c1 | 8 | -6 | 2 | 1 | -3 | .
COc1ccc(NC(=O)COC(=O)CN2C(=O)C3CC=CCC3C2=O)c([N+](=O)[O-])c1 (stereo not drawn) | . | . | 5 | -6 | 2 | .
COC(=O)c1c(-c2ccco2)csc1NC(=O)C1CC=CCC1C(=O)O (stereo not drawn) | -5 | 1 | -7 | -2 | 27* | 4
O=C(CCc1ccccc1)N/N=C/c1cc(Br)ccc1O | -1 | -1 | 2 | -2 | -3 | .
CN(C)S(=O)(=O)c1ccc(N=Cc2c(C(F)(F)F)[nH]n(C)c2=O)cc1 | -7 | -3 | -2 | 0 | -3 | .
COc1cc(C(=O)Nc2ccc(Cl)c([N+](=O)[O-])c2)cc(OC)c1OC | -4 | -3 | -3 | 1 | -2 | .
Cc1ccc(-c2cn3c(=S)[nH]nc3s2)cc1 | 0 | -2 | 2 | 3 | 26* | 1
CC(=Nc1ccc(Br)cc1)c1sc2ccccc2c1O | 5 | -3 | -3 | 5 | 28* | 11
CN(C)CCCN(C(=O)c1ccc(S(=O)(=O)N2CCc3ccccc3C2)cc1)c1nc2ccc(F)cc2s1 | 2 | . | 5 | -3 | 4 | .
Cc1ccccc1N1CCN(C(=O)c2ccccc2NC(=O)/C=C\C(=O)O)CC1 | 0 | 6 | 4 | -5 | 27* | 7
Cc1nc2sc(C(c3ccco3)N3CC(C)OC(C)C3)c(O)n2n1 (stereo not drawn) | 3 | -6 | -1 | -6 | 29* | 5
Cc1ccc(NC(=O)c2nc(S(=O)(=O)Cc3ccccc3)ncc2Cl)cc1 | -13 | . | 5 | -7 | 38* | 23*
Cc1nonc1C(=O)N/N=C/c1ccc(O)c(O)c1 | 6 | 0 | 9 | 1 | 4 | .
CC(C)(C)C(=O)/C=C/Nc1ccccc1O | 4 | -6 | 3 | -6 | 26* | 8
OCCn1c(-c2ccc(F)cc2)csc1=Nc1ccccc1 | 0 | -8 | 8 | 0 | 42* | 0
Cc1sc2ccccc2[n+]1CC(=O)c1ccccc1 | 19 | . | . | 6 | . | .
Cc1ccc(/C=C/C(=O)NCc2ccc(S(N)(=O)=O)cc2)o1 | . | -9 | 14 | . | 42* | 81*
CC[N+]1(C)CCC(O)(c2ccc(OC)cc2)C(C(=O)c2ccc(OC)cc2)C1 (stereo not drawn) | . | . | -2 | . | 26* | 13
O=C(CSCC(=O)c1ccccc1)Nc1ccccc1Cl | 1 | -6 | 3 | 0 | 99* | 28*
C=CCc1cccc(C=Nc2ccc(Br)cc2)c1O | 4 | -1 | 9 | -1 | 0 | .
COc1cc(N)c(Cl)cc1C(=O)OCC(=O)N1c2ccccc2NC(=O)C1(C)C | . | . | -4 | 3 | -4 | .
c1ccc2c(c1)[nH]c1nc(SCCN3CCOCC3)nnc12 | -6 | 0 | 8 | 3 | 30* | 3
NNS(=O)(=O)c1ccc(N2CCCC2=O)c([N+](=O)[O-])c1 | -3 | -3 | -2 | 0 | 82* | 55*
Cc1ccc2c(CN3CCCCC3)cc(=O)oc2c1C | -4 | . | -5 | 3 | 1 | .
Cc1cnc(C)c(Nc2nc(C(N)Cc3ccc(F)cc3)cs2)n1 (stereo not drawn) | . | . | 0 | . | -1 | .
CCC1CCCCN1CCNC(=O)C1CCCN(S(=O)(=O)c2cccc3nsnc23)C1 (stereo not drawn) | -7 | . | 1 | 0 | -2 | .
